Data set [1] deals with 3T3-L1. The experiment in a line: Inhibition of triglyceride accumulation in mouse 3T3L1 cells at 10 uM after 3 days relative to control. The class given is functional. The settings on record: 3T3-L1, 72 h. The essentials: (§1)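 3T3-L1 preadipocytes differentiated from 2 days post-confluence: 3 days in DMEM/10% FBS with insulin, dexamethasone, 0.5 mM IBMX and biotin, then 3 days with insulin only. Compounds in DMSO (0.1% DMSO vehicle) given on days 0 and 3. Berberine as positive control. Cells washed in ice-cold PBS and lysed; triglyceride measured with a commercial kit. Reported as TG relative to […] cells, mean ± SD of three independent experiments.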

The subject of data set [2] is 3T3-L1. The experiment in a line: Inhibition of triglyceride accumulation in mouse 3T3L1 cells after 3 days. The class given is functional, cell-based. The settings on record: in the assay text read “after 6 days” for “after 3 days”. The essentials:
as §1

In data set [3] the test system is 3T3-L1. The experiment in a line: Inhibition of triglyceride accumulation in mouse 3T3L1 cells at 1 to 10 uM after 6 days by ORO staining-based microscopic method. It counts as functional, cell-based. The essentials:
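Differentiating 3T3-L1 cells received compounds in DMSO with the differentiation cocktail over 6 days, with 0.1% DMSO vehicle and berberine control. On day 6, cells fixed 1 h in 10% formaldehyde/PBS at room temperature and stained 30 min with fresh Oil Red O. After water washes, they were imaged at 10× magnification under constant light settings. Undifferentiated cells served as reference.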

Data set [4] is described as follows: Cytotoxicity against HEK293T cells after 24 hrs by MTT assay. The class given is cell-based, HEK-293T. The settings on record: human. The essentials: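 HEK293T seeded 5000/well, grown overnight, then exposed to a range of compound concentrations for 24 h with 0.5% DMSO vehicle. MTT (0.05 mg/well) added for 4 h, formazan dissolved in DMSO, absorbance read at 492 nm after 20 min shaking. Percentage computed as (A experiment − A blank)/(A control − A blank).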

Data set [5] concerns 3T3-L1. As to the kind of experiment: Downregulation of PPARgamma mRNA expression in mouse 3T3L1 cells at 10 uM after 3 days by RT-qPCR method. The class given is functional, cell-based.
Data set [6] has as its system 3T3-L1. As to the kind of experiment: Downregulation of SREBP-1c mRNA expression in mouse 3T3L1 cells at 10 uM after 3 days by RT-qPCR method. The class given is functional, cell-based. The essentials: (§2)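 Compounds were added to 3T3-L1 cells during cocktail-induced differentiation. Total RNA was extracted with RNAiso plus, and 1 µg was reverse-transcribed before real-time qPCR. Mouse primers were used for AMPK, ACC, SREBP-1c and FABP4. Mean ± SD of 3 independent experiments versus vehicle.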

Data set [7] relates to 3T3-L1. The experiment in a line: Downregulation of FABP4 mRNA expression in mouse 3T3L1 cells at 10 uM after 3 days by RT-qPCR method. It counts as functional, cell-based. In a few lines: as §2
The species entered for data set [8] is Mus musculus. The experiment in a line: Induction of AMPKalpha phosphorylation in mouse 3T3L1 cells at 10 uM after 3 days by Western blotting method relative to control. It counts as cell-based. The essentials: (§3)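 3T3-L1 lysates were made in NP-40/deoxycholate/SDS buffer with protease and phosphatase inhibitors, then transferred to membranes. Membranes were blocked 2 h in 5% skim milk/TBST and probed with antibodies to phospho-Thr172 and total AMPKα, phospho-Ser79 and total ACC, SIRT1, PPARγ, SREBP-1c and FABP4. Detection was by ECL, with densitometry normalized to α-tubulin. Mean ± SD of 3 independent experiments.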

The species named for data set [9] is Mus musculus. The experiment in a line: Induction of AMPKalpha phosphorylation in mouse 3T3L1 cells assessed as increase in ACC phosphorylation at 10 uM after 3 days by Western blotting method relative to control. The class given is cell-based. The essentials:
as §3

Data set [10] deals with 3T3-L1. As to the kind of experiment: Effect on AMPKalpha mRNA expression in mouse 3T3L1 cells at 10 uM after 3 days by qRT-PCR method. The class given is functional, cell-based. In a few lines:
as §2

Data set [11] deals with 3T3-L1. As to the kind of experiment: Effect on ACC mRNA expression in mouse 3T3L1 cells at 10 uM after 3 days by qRT-PCR method. The class given is functional, cell-based. In a few lines:
as §2

Data set [12] concerns 3T3-L1. As to the kind of experiment: Upregulation of SIRT1 mRNA expression in mouse 3T3L1 cells at 10 uM after 3 days by qRT-PCR method. The class given is functional, cell-based.
Data set [13] concerns 3T3-L1. The experiment in a line: Upregulation of SIRT1 protein expression in mouse 3T3L1 cells at 10 uM after 3 days by Western blotting method. The class given is functional, cell-based. In a few lines:
as §3

In data set [14] the test system is 3T3-L1. The experiment in a line: Downregulation of PPARgamma protein expression in mouse 3T3L1 cells at 10 uM after 3 days by Western blotting method. It counts as functional, cell-based. The essentials: as §3
For data set [15], the system named is 3T3-L1. The experiment in a line: Downregulation of SREBP-1c protein expression in mouse 3T3L1 cells at 10 uM after 3 days by Western blotting method. It counts as functional, cell-based. In a few lines:
as §3

Data set [16] relates to 3T3-L1. The experiment in a line: Downregulation of FABP4 protein expression in mouse 3T3L1 cells at 10 uM after 3 days by Western blotting method. The class given is functional, cell-based. The essentials: as §3

Activity calls are given as the source filed them. No cut-off for these calls is given here.

`O=c1cc(O)cc(/C=C/C2CCCCC2)[nH]1`: the inhibition at 10 µM with 3T3-L1 [1] was determined as 78.4%. For the same compound, in the data set on 3T3-L1 [2], the inhibition entry was “Dose-dependent effect”. Besides, in the data set with 3T3-L1 [3], the inhibition result is “Active”. In [4], this compound gave a 50% cytotoxic concentration (CC50) at 24 h of 13.8 µM. The result in the data set with 3T3-L1 [5], in the data set with 3T3-L1 [6], in the data set on 3T3-L1 [7], in the data set on 3T3-L1 [12] and in the data set with 3T3-L1 [13] was Active. For the same compound, the values for the fold change (FC) in the data set filed under Mus musculus [8] and in the data set filed under Mus musculus [9] were 3.45 and 2.98, respectively. For the same compound, the result in the data set with 3T3-L1 [10] and in the data set on 3T3-L1 [11] was inactive.
Consider `Cc1ccc(/C=C/c2cc(O)cc(=O)[nH]2)o1`, for which, in the data set on 3T3-L1 [2], the inhibition entry was “Dose-dependent effect”. Moreover, the inhibition entry with 3T3-L1 [3] was “Active”. The CC50 at 24 h in [4] is above 1000 µM. For the same compound, the outcome in the data set on 3T3-L1 [5], in the data set on 3T3-L1 [6], with 3T3-L1 [7], in the data set on 3T3-L1 [14], in the data set with 3T3-L1 [15] and in the data set with 3T3-L1 [16] was Active. The result in the data set with 3T3-L1 [12] and in the data set with 3T3-L1 [13] was Active. Besides, the figures for the fold change (FC) in the data set filed under Mus musculus [8] and in the data set filed under Mus musculus [9] were 3.1 and 4.12, respectively. In addition, the result with 3T3-L1 [10] and with 3T3-L1 [11] was inactive.
As for `O=c1cc(O)cc(/C=C/c2cccs2)[nH]1`, the inhibition result in the data set with 3T3-L1 [2] is “Dose-dependent effect”.
As to `Oc1ccc(/C=C/c2cc(O)cc(O)c2)cc1` [RESVERATROL], the inhibition result in the data set with 3T3-L1 [3] is “Active”. For the same compound, it took 22.8 µM to reach half-maximal cytotoxicity in data set [4] (CC50 at 24 h).
For the compound `O=c1cc(O)cc(/C=C/c2ccco2)[nH]1`, the inhibition result in the data set with 3T3-L1 [2] was “Dose-dependent effect”.
For the compound `O=c1cc(O)cc(/C=C/c2ccccc2)[nH]1`, in the data set with 3T3-L1 [2], the inhibition entry was “Dose-dependent effect”.
Regarding `COc1ccc2cc3[n+](cc2c1OC)CCc1cc2c(cc1-3)OCO2`, the inhibition result in the data set on 3T3-L1 [3] was “Active”.
Turning to `O=c1cc(O)cc(/C=C/c2ccccc2Cl)[nH]1`, in the data set on 3T3-L1 [2], the inhibition entry was “Dose-dependent effect”.

The values are drawn from ChEMBL document CHEMBL4251571, “Design, syntheses and lipid accumulation inhibitory activities of novel resveratrol mimics” (Eur J Med Chem, 2018).
